Measurements taken from ChEMBL document CHEMBL2375255, “New quinazoline derivatives for telomeric G-quadruplex DNA: effects of an added phenyl group on quadruplex binding ability” (Eur J Med Chem, 2013).
Calls of active or inactive are those of the source. No cut-off for these calls is given here.

tested on: HL-60; assay: Induction of senescence in human HL60 cells assessed as increase in proportion of enlarged and flattened cells at 1 uM after 12 days by senescence-associated beta-galactosidase activity based optical microscopic analysis; format: functional, cell-based; settings: not given
Method in brief: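 HL60 cells treated continuously for 12 days; 0.1% DMSO as control. Cells fixed 15 min at room temperature in 2% formaldehyde/0.2% glutaraldehyde, then washed with PBS. Stained overnight at 37 °C with 1 mg/mL X-gal solution. Enlarged, flattened, stained cells viewed by optical microscopy.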

| Structure (SMILES) | Activity |
| --- | --- |
| CN(C)CCCNCCC(=O)Nc1ccc(C(=O)Nc2cc(Cl)ccc2-c2nc(NCCCN(C)C)c3ccccc3n2)cc1 | Active |

species: Homo sapiens; assay: Binding affinity to human telomeric G-quadruplex 5'-d(GGG[TTAGGG]3)-3' DNA assessed as induction of conformation conversion from antiparallel to parallel type at 25 uM after 5 mins by circular dichroism spectroscopic analysis; settings: not given

| Structure (SMILES) | Activity |
| --- | --- |
| CN(C)CCCNc1nc(-c2ccc(Cl)cc2NC(=O)c2ccc(NC(=O)CCN3CCN(C)CC3)cc2)nc2ccccc12 | Active |
| CN(C)CCCNc1nc(-c2ccc(Cl)cc2NC(=O)CCN2CCN(C)CC2)nc2ccccc12 | Active |
| CCN(CC)CC(=O)Nc1ccc(C(=O)Nc2ccccc2-c2nc(NCCCN(C)C)c3ccccc3n2)cc1 | Active |
| CN(C)CCCNc1nc(-c2ccccc2NC(=O)CN2CCN(C)CC2)nc2ccccc12 | inactive |
| CN(C)CCCNc1nc(-c2ccccc2NC(=O)c2ccc(NC(=O)CN3CCN(C)CC3)cc2)nc2ccccc12 | Active |
| CN(C)CCCNc1nc(-c2ccccc2NC(=O)CN2CCOCC2)nc2ccccc12 | inactive |
| CN(C)CCCNc1nc(-c2ccccc2NC(=O)c2ccc(NC(=O)CN3CCCC3)cc2)nc2ccccc12 | Active |
| CN(C)CCCNCCC(=O)Nc1ccccc1-c1nc(NCCCN(C)C)c2ccccc2n1 | Active |
| CN(C)CCCNc1nc(-c2ccccc2NC(=O)CCN2CCN(C)CC2)nc2ccccc12 | Active |
| CN(C)CCCNc1nc(-c2ccccc2NC(=O)c2ccc(NC(=O)CCN3CCN(C)CC3)cc2)nc2ccccc12 | Active |
| CN(C)CCCNc1nc(-c2ccc(Cl)cc2NC(=O)c2ccc(NC(=O)CCN3CCCC3)cc2)nc2ccccc12 | Active |
| CN(C)CCCNCCC(=O)Nc1ccc(C(=O)Nc2cc(Cl)ccc2-c2nc(NCCCN(C)C)c3ccccc3n2)cc1 | Active |

tested on: HL-60; assay: Binding affinity to G-quadruplex DNA in human HL60 cells assessed as telomere shortening at 0.01 to 1 uM after 12 days by restriction fragment length assay; settings: not given

| Structure (SMILES) | Activity |
| --- | --- |
| CN(C)CCCNCCC(=O)Nc1ccc(C(=O)Nc2cc(Cl)ccc2-c2nc(NCCCN(C)C)c3ccccc3n2)cc1 | Active |

biological target: Telomerase reverse transcriptase (Homo sapiens, UniProt O14746); assay: Inhibition of telomerase in human HL60 cell extract by TRAP-LIG assay; parameters: species or system HL-60; settings: not given
Sequence (O14746 whole entry): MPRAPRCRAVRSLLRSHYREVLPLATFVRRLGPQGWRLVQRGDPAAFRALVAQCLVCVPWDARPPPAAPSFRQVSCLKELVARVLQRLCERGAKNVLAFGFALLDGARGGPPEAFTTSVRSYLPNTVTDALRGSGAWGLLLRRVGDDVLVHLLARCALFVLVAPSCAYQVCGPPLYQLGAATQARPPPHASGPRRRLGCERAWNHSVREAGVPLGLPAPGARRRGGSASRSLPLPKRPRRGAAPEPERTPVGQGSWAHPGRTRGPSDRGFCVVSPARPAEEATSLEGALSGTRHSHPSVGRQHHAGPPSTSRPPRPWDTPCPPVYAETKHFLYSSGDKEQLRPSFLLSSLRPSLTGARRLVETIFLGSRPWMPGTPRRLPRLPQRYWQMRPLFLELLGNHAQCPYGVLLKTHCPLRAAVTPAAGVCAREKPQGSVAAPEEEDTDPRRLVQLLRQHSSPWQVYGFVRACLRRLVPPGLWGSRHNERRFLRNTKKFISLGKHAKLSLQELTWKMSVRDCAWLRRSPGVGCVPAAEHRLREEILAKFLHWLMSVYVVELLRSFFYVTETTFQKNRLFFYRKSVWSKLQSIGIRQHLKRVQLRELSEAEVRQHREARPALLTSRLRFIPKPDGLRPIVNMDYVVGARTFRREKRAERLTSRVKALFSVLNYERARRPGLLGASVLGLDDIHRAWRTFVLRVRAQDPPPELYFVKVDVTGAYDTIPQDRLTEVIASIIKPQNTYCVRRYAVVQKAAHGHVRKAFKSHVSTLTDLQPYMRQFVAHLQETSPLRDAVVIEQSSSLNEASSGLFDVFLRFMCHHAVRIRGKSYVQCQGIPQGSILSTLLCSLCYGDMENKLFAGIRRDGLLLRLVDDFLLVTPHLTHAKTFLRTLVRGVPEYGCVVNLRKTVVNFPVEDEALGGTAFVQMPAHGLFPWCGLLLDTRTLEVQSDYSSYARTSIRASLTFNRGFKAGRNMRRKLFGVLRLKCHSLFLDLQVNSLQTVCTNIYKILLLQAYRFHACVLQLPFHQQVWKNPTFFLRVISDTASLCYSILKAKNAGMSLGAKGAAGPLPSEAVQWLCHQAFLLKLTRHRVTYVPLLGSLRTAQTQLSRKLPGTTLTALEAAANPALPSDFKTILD
Method in brief: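 TRAP-LIG: compounds added to telomerase reaction mix containing HL60 cell extract. Ligand removed after enzyme incubation, before amplification. Purified extended products PCR-amplified for 35 cycles (94 °C 30 s, 61 °C 1 min, 72 °C 1 min). IC50 determined.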

| Structure (SMILES) | IC50 [nM] |
| --- | --- |
| CN(C)CCCNCCC(=O)Nc1ccccc1-c1nc(NCCCN(C)C)c2ccccc2n1 | > 50000 |
| CN(C)CCCNCCC(=O)Nc1ccc(C(=O)Nc2cc(Cl)ccc2-c2nc(NCCCN(C)C)c3ccccc3n2)cc1 | 2300 |

biological target: not listed separately; assay: Binding affinity to biotinylated duplex DNA (unknown origin) by surface plasmon resonance analysis; settings: not given
Method in brief: (§1)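 SPR with a Neutravidin-coated sensor chip. Biotinylated duplex DNA and biotinylated HTG21 were folded in running buffer (50 mM Tris-HCl, 100 mM KCl, pH 7.4, 0.005% Tween20) and immobilized. A range of ligand concentrations was injected simultaneously over G-quadruplex, duplex and blank reference channels. Binding plots from sensorgrams gave equilibrium constants (KD).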

| Structure (SMILES) | Kd [nM] |
| --- | --- |
| CCN(CC)CC(=O)Nc1ccc(C(=O)Nc2ccccc2-c2nc(NCCCN(C)C)c3ccccc3n2)cc1 | 11900 |
| CN(C)CCCNc1nc(-c2ccccc2NC(=O)c2ccc(NC(=O)CN3CCN(C)CC3)cc2)nc2ccccc12 | 39700 |
| CN(C)CCCNCCC(=O)Nc1ccccc1-c1nc(NCCCN(C)C)c2ccccc2n1 | 7900 |
| CN(C)CCCNc1nc(-c2ccccc2NC(=O)c2ccc(NC(=O)CCN3CCN(C)CC3)cc2)nc2ccccc12 | 13200 |

tested on: HL-60; assay: Cytotoxicity against human HL60 cells at 0.5 to 1 uM treated every 3 days up to 12 days relative to control; format: functional, cell-based; settings: not given

| Structure (SMILES) | Activity |
| --- | --- |
| CN(C)CCCNCCC(=O)Nc1ccc(C(=O)Nc2cc(Cl)ccc2-c2nc(NCCCN(C)C)c3ccccc3n2)cc1 | Active |

species: Homo sapiens; assay: Binding affinity to human telomeric G-quadruplex 5'-d(GGG[TTAGGG]3)-3' DNA assessed as change in melting temperature at 25 uM measured at 265 nM wavelength by circular dichroism spectroscopic analysis; settings: not given
Method in brief: (§2)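 HTG21 in 10 mM Tris-HCl, pH 7.4, 60 mM KCl. CD melting profiles were read at 265 nm and at 290 nm, and ΔTm was determined from them.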

| Structure (SMILES) | ΔTm [°C] |
| --- | --- |
| CN(C)CCCNc1nc(-c2ccc(Cl)cc2NC(=O)c2ccc(NC(=O)CCN3CCN(C)CC3)cc2)nc2ccccc12 | > 28 |
| CN(C)CCCNc1nc(-c2ccc(Cl)cc2NC(=O)CCN2CCN(C)CC2)nc2ccccc12 | 14.4 |
| CCN(CC)CC(=O)Nc1ccc(C(=O)Nc2ccccc2-c2nc(NCCCN(C)C)c3ccccc3n2)cc1 | 21.6 |
| CN(C)CCCNc1nc(-c2ccccc2NC(=O)CN2CCN(C)CC2)nc2ccccc12 | 3.1 |
| CN(C)CCCNc1nc(-c2ccccc2NC(=O)c2ccc(NC(=O)CN3CCN(C)CC3)cc2)nc2ccccc12 | 21.8 |
| CN(C)CCCNc1nc(-c2ccccc2NC(=O)CN2CCOCC2)nc2ccccc12 | 0.5 |
| CN(C)CCCNc1nc(-c2ccccc2NC(=O)c2ccc(NC(=O)CN3CCCC3)cc2)nc2ccccc12 | 21.4 |
| CN(C)CCCNCCC(=O)Nc1ccccc1-c1nc(NCCCN(C)C)c2ccccc2n1 | 12.4 |
| CN(C)CCCNc1nc(-c2ccccc2NC(=O)CCN2CCN(C)CC2)nc2ccccc12 | 8 |
| CN(C)CCCNc1nc(-c2ccccc2NC(=O)c2ccc(NC(=O)CCN3CCN(C)CC3)cc2)nc2ccccc12 | 21.7 |
| CN(C)CCCNc1nc(-c2ccc(Cl)cc2NC(=O)c2ccc(NC(=O)CCN3CCCC3)cc2)nc2ccccc12 | > 28 |
| CN(C)CCCNCCC(=O)Nc1ccc(C(=O)Nc2cc(Cl)ccc2-c2nc(NCCCN(C)C)c3ccccc3n2)cc1 | > 28 |

tested on: HL-60; assay: Cytotoxicity against human HL60 cells after 48 hrs by MTT assay; format: functional, cell-based; settings: HL-60, 48 h
Method in brief: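 HL60 cells seeded at 1.0 × 10³ per well and exposed to a range of concentrations for 48 h at 37 °C, 5% CO₂. MTT (5 mg/mL) added for 4 h. Formazan dissolved in DMSO and OD read at 570 nm. Each dose tested in triplicate; IC50 derived from mean OD versus concentration curves.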

| Structure (SMILES) | IC50 [nM] |
| --- | --- |
| CN(C)CCCNCCC(=O)Nc1ccc(C(=O)Nc2cc(Cl)ccc2-c2nc(NCCCN(C)C)c3ccccc3n2)cc1 | 1700 |

species: Homo sapiens; assay: Binding affinity to human telomeric G-quadruplex 5'-d(GGG[TTAGGG]3)-3' DNA assessed as change in melting temperature at 25 uM measured at 290 nM wavelength by circular dichroism spectroscopic analysis; settings: not given; method in brief: as §2

| Structure (SMILES) | ΔTm [°C] |
| --- | --- |
| CN(C)CCCNc1nc(-c2ccc(Cl)cc2NC(=O)c2ccc(NC(=O)CCN3CCN(C)CC3)cc2)nc2ccccc12 | 3.4 |
| CN(C)CCCNc1nc(-c2ccc(Cl)cc2NC(=O)CCN2CCN(C)CC2)nc2ccccc12 | 4.4 |
| CCN(CC)CC(=O)Nc1ccc(C(=O)Nc2ccccc2-c2nc(NCCCN(C)C)c3ccccc3n2)cc1 | 11.6 |
| CN(C)CCCNc1nc(-c2ccccc2NC(=O)CN2CCN(C)CC2)nc2ccccc12 | 0.6 |
| CN(C)CCCNc1nc(-c2ccccc2NC(=O)c2ccc(NC(=O)CN3CCN(C)CC3)cc2)nc2ccccc12 | 7.4 |
| CN(C)CCCNc1nc(-c2ccccc2NC(=O)CN2CCOCC2)nc2ccccc12 | 0 |
| CN(C)CCCNc1nc(-c2ccccc2NC(=O)c2ccc(NC(=O)CN3CCCC3)cc2)nc2ccccc12 | 11.7 |
| CN(C)CCCNCCC(=O)Nc1ccccc1-c1nc(NCCCN(C)C)c2ccccc2n1 | 6.2 |
| CN(C)CCCNc1nc(-c2ccccc2NC(=O)CCN2CCN(C)CC2)nc2ccccc12 | 2.1 |
| CN(C)CCCNc1nc(-c2ccccc2NC(=O)c2ccc(NC(=O)CCN3CCN(C)CC3)cc2)nc2ccccc12 | 8.2 |
| CN(C)CCCNc1nc(-c2ccc(Cl)cc2NC(=O)c2ccc(NC(=O)CCN3CCCC3)cc2)nc2ccccc12 | 5.7 |
| CN(C)CCCNCCC(=O)Nc1ccc(C(=O)Nc2cc(Cl)ccc2-c2nc(NCCCN(C)C)c3ccccc3n2)cc1 | 14.8 |

tested on: HL-60; assay: Cytotoxicity against human HL60 cells treated every 3 days up to 12 days; format: functional, cell-based; settings: not given

| Structure (SMILES) | Activity |
| --- | --- |
| CN(C)CCCNCCC(=O)Nc1ccc(C(=O)Nc2cc(Cl)ccc2-c2nc(NCCCN(C)C)c3ccccc3n2)cc1 | Dose-dependent effect |

tested on: HL-60; assay: Binding affinity to G-quadruplex DNA in human HL60 cells assessed as telomere shortening at 1 uM after 12 days by restriction fragment length assay; format: cell-based; settings: not given
Method in brief: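 HL60 cells exposed to ligand for 12 days. Genomic DNA digested with Hinf1/Rsa1, run on 0.8% agarose gel and transferred to nylon membrane. DNA fixed by baking at 120 °C for 20 min. Membrane hybridized with DIG-labelled telomeric-repeat probe, then detected with anti-DIG-alkaline phosphatase.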

| Structure (SMILES) | Activity |
| --- | --- |
| CN(C)CCCNCCC(=O)Nc1ccc(C(=O)Nc2cc(Cl)ccc2-c2nc(NCCCN(C)C)c3ccccc3n2)cc1 | Active |

species: Homo sapiens; assay: Binding affinity to human biotinylated telomeric G-quadruplex 5'-d(GGG[TTAGGG]3)-3' DNA up to 20 uM by surface plasmon resonance analysis; settings: not given; method in brief: as §1

| Structure (SMILES) | Activity |
| --- | --- |
| CN(C)CCCNc1nc(-c2ccccc2NC(=O)CN2CCN(C)CC2)nc2ccccc12 | inactive |
| CN(C)CCCNc1nc(-c2ccccc2NC(=O)CCN2CCN(C)CC2)nc2ccccc12 | inactive |

biological target: not listed separately; assay: Binding affinity to human biotinylated telomeric G-quadruplex 5'-d(GGG[TTAGGG]3)-3' DNA by surface plasmon resonance analysis; settings: not given; method in brief: as §1

| Structure (SMILES) | Kd [nM] |
| --- | --- |
| CN(C)CCCNc1nc(-c2ccc(Cl)cc2NC(=O)c2ccc(NC(=O)CCN3CCN(C)CC3)cc2)nc2ccccc12 | 276 |
| CCN(CC)CC(=O)Nc1ccc(C(=O)Nc2ccccc2-c2nc(NCCCN(C)C)c3ccccc3n2)cc1 | 8340 |
| CN(C)CCCNc1nc(-c2ccccc2NC(=O)c2ccc(NC(=O)CN3CCN(C)CC3)cc2)nc2ccccc12 | 2750 |
| CN(C)CCCNCCC(=O)Nc1ccccc1-c1nc(NCCCN(C)C)c2ccccc2n1 | 3360 |
| CN(C)CCCNc1nc(-c2ccccc2NC(=O)c2ccc(NC(=O)CCN3CCN(C)CC3)cc2)nc2ccccc12 | 1480 |
| CN(C)CCCNc1nc(-c2ccc(Cl)cc2NC(=O)c2ccc(NC(=O)CCN3CCCC3)cc2)nc2ccccc12 | 227 |
| CN(C)CCCNCCC(=O)Nc1ccc(C(=O)Nc2cc(Cl)ccc2-c2nc(NCCCN(C)C)c3ccccc3n2)cc1 | 379 |

tested on: not listed separately; assay: Binding affinity to biotinylated duplex DNA (unknown origin) up to by surface plasmon resonance analysis; settings: not given; method in brief: as §1

| Structure (SMILES) | Activity |
| --- | --- |
| CN(C)CCCNc1nc(-c2ccc(Cl)cc2NC(=O)c2ccc(NC(=O)CCN3CCN(C)CC3)cc2)nc2ccccc12 | inactive |
| CN(C)CCCNc1nc(-c2ccc(Cl)cc2NC(=O)c2ccc(NC(=O)CCN3CCCC3)cc2)nc2ccccc12 | inactive |
| CN(C)CCCNCCC(=O)Nc1ccc(C(=O)Nc2cc(Cl)ccc2-c2nc(NCCCN(C)C)c3ccccc3n2)cc1 | inactive |
